# Screening data as filed in PubChem BioAssay.
# CHRM4 PAM – positive allosteric modulators of human muscarinic M4 receptor; P08173; CHO-K1 hM4/Gqi5, Fluo-8 calcium fluorescence, ACh EC20; 0% = ACh EC20, 100% = maximal ACh; activation, % at 3 µM; actives 0.4% (n = 360,000);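 active = activation above its plate's cutoff, the mean activation of sample wells plus 3 SD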
# Target sequence (P08173 whole entry, looked up): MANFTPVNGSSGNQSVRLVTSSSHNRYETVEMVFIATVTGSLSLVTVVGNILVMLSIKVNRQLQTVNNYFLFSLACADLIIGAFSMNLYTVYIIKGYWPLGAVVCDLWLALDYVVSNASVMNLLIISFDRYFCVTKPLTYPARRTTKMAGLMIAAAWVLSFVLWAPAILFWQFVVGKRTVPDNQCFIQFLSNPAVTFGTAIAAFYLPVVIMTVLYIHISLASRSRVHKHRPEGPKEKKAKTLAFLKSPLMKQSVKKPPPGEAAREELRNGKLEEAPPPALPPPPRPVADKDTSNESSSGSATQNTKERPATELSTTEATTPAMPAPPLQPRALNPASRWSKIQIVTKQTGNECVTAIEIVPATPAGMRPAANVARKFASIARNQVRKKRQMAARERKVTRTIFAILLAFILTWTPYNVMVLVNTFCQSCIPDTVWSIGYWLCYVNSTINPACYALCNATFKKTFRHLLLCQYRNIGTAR
# CHRM4 antagonist – antagonists of human muscarinic M4 receptor (CHRM4); CHO-hM4 cells, ACh EC80, Fluo-8 calcium fluorescence; inhibition, % at 3 µM; actives 0.73% (n = 360,000);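 active = inhibition above its plate's cutoff, the mean inhibition of sample wells plus 3 SD, cut at about 27% in these data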;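 note: 0% = acetylcholine EC80 with DMSO and 100% = DMSO without agonist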
# M4 ag – agonists of human muscarinic M4 receptor (CHRM4). CHO-K1 hM4/Gqi5, Fluo-8 calcium fluorescence; vehicle 0%, full acetylcholine response 100%. activation, % at 3 µM. actives 0.14% (n = 360,000). AID 624127;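 active = activation above the run mean over all test wells plus 3 SD, cut at about 32% in these data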;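 note: peak over basal fluorescence ratio per well then scaled between controls; 0% = DMSO wells and 100% = acetylcholine at EC100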
# M5 PAM – CHRM5 positive allosteric modulation; P08912; CHO-K1 hM5, Fluo-8 calcium, ACh EC20 PAM; 0% = ACh EC20, 100% = ACh EC100; activation, % at 3 µM; actives 0.3% (n = 360,000); AID 624038;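 active = activation above the run cutoff, the mean activation of all test compounds plus 3 SD, cut at about 18% in these data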
#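 system = human M5 receptor in CHO-K1 cells | reagent = EC20 acetylcholine as agonist stimulus | compound dosing = single-point, 3 µM nominal | incubation = Fluo-8 loading 80 min at 37 °C plus 30 min room temperature | detection = Fluo-8 calcium dye fluorescence, kinetic read | benchmarks = low control EC20 acetylcholine (0%), high control EC100 acetylcholine (100%)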
# CHRM5 agonist – CHRM5 agonism in calcium assay; P08912; CHO-K1 hM5 cells, Fluo-8 calcium fluorescence; 0% DMSO wells, 100% maximal acetylcholine response; activation, % at 3 µM; actives 0.19% (n = 360,000);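 active = activation above the run's mean over test compounds plus 3 SD, cut at about 23% in these data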;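 note: signal is peak over basal fluorescence ratio across the kinetic read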
# M5 antag – antagonists of human muscarinic M5 receptor (CHRM5); P08912; CHO-hM5 cells, Fluo-8 calcium fluorescence, ACh EC80; inhibition, % at 3 µM; actives 0.59% (n = 360,000);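 active = inhibition above a per-plate cutoff, the mean of that plate's test compounds plus 3 SD, cut at about 27% in these data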;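 note: 0% = acetylcholine EC80 with DMSO and 100% = DMSO without agonist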
# Numbers without * were called inactive. In the library only some 1.8% were active in any assay of this set; here they are far more common.
SMILES,CHRM4 PAM,CHRM4 antagonist,M4 ag,M5 PAM,CHRM5 agonist,M5 antag
COc1cccc2c1C(=O)c1c(O)c3c(c(O)c1C2=O)C[C@@](O)(C(=O)CO)C[C@@H]3O[C@H]1C[C@H](N)[C@@H](O)[C@H](C)O1,-1,8,8,-3,5,10
CCN(CC(=O)Nc1cc(Cl)ccc1C)C(=O)C1CCN(c2ncnc3sc(C)c(C)c23)CC1,-13,15,18,-18,2,27*
COc1ccc(OC)c(C(=O)COC(=O)c2c(OC)cccc2OC)c1,-4,-1,4,-3,-1,-6
Nc1ccc2nc3c(=O)n(C4CCCCC4)c(=O)[nH]c3nc2c1,-42,21,70*,-40,133*,35*
O=C(NCC1CCCO1)c1ccc(Oc2ccc([N+](=O)[O-])cc2)cc1 (stereo unspecified),-10,9,10,-9,0,1
Cc1nn(CC(=O)N2CCc3ccccc3C2)c(C)c1Cl,1,-8,-1,21*,-5,-11
Nc1c(-c2ccccc2)c(CSc2nc3ccccc3[nH]2)nn1-c1ccc(C(=O)O)cc1,24*,-8,1,6,-2,-2
CCn1cc([N+](=O)[O-])c(C(=O)N2N=C(c3ccc4ccccc4c3)CC2c2ccccc2O)n1 (stereo unspecified),1,10,6,6,-1,6
Cc1nn(-c2ccccc2)c(N)c1Sc1cccc([N+](=O)[O-])c1,-11,-11,7,-11,-5,7
CN(C)C(=O)CSc1nnc2sc3ccccc3n12,5,-5,2,3,-3,0
COc1ccc(/C=C2\CCc3c2nc2ccccc2c3C(=O)O)cc1OC,6,-18,4,-9,5,0
CCOC(=O)c1ccc(NC(=O)c2nc[nH]c2C(=O)NCCCNC(=O)c2[nH]cnc2C(=O)Nc2ccc(C(=O)OCC)cc2)cc1,4,-6,1,8,3,2
CCn1c(C)c(C(C)=O)c(N2CCN(c3ccc(F)cc3)CC2)nc1=S,11,5,2,14,-6,2
CCCNC(=O)C1(C)CCN(C(=O)c2oc3ccccc3c2C)C1 (stereo unspecified),5,-18,5,-8,-1,1
Cc1ccccc1C(=O)NN1C(=O)CSC1=S,5,4,1,-2,1,-6
C/C(=N\NC(=O)c1cccc(S(=O)(=O)N2CCOCC2)c1)c1ccc(OCC(=O)N(C)C)cc1,2,0,2,5,2,0
CC(=O)N(C1CC(C)C(C#N)(C#N)C1(C#N)C#N)N(C)C (stereo unspecified),1,10,0,2,-3,6
CCC(C)n1c(=O)c(C(=O)Nc2ccccc2S(N)(=O)=O)c(O)c2ccccc21 (stereo unspecified),7,-2,0,27*,-1,-11
COc1ccc(C)cc1S(=O)(=O)N(CC(=O)O)c1ccc(C)cc1,32*,6,0,12,3,-13
COc1ccc(OC)c(-c2cc(C(=O)Nc3ccccc3C(N)=O)c3ccccc3n2)c1,-10,31*,19,-26,5,20
CCOC(=O)c1sc(NC(=O)Nc2ccccc2Cl)cc1C,-6,-20,10,-22,3,21
Cc1nnc(NC(=O)c2sc3nc(-c4cccs4)cc(C(F)(F)F)c3c2N)s1,-12,7,34*,-7,12,15
Cc1ccc(/C=C/C(=O)NC2CCCCCCC2)o1,28*,7,0,2,-2,5
CC(=O)Nc1c(NC(C)C)c2ccccc2oc1=O,9,-2,0,22*,-2,-2
COC(=O)Cc1ccc(OC(=O)c2cccc(S(=O)(=O)N3CCN(C)CC3)c2)cc1,6,-7,4,-1,4,4
SMILES,CHRM4 PAM,CHRM4 antagonist,M4 ag,M5 PAM,CHRM5 agonist,M5 antag
N#C/C(=N\Nc1ccc([N+](=O)[O-])cc1)C(N)=S,-23,-2,10,-20,7,30*
Cc1cc(-c2ccc(Cl)cc2)n2nc(N)nc2n1,28*,-1,0,0,-2,-11
COc1cc(N2CCCC2)c(OC)cc1/C=C1/NC(=S)NC1=O,-14,26,30,-12,32*,17
CCN(CC)CCNC(=O)c1ccc(NC(=O)c2cn(-c3ccc(F)cc3)nc2-c2cccc(OC)c2)cc1,-18,48*,3,-19,-8,67*
Cc1ccc(-n2c(SCC(N)=O)nc(O)cc2=O)cc1,-1,4,1,-3,1,4
COc1cccc(C(=O)NCCSCc2c(F)cccc2Cl)c1,-2,-12,6,10,-13,-3
CC1(c2ccc(OC(F)F)cc2)NC(=O)N(CC(=O)Nc2ccc3[nH]c(=O)[nH]c3c2)C1=O (stereo unspecified),6,7,1,6,2,1
O=S(=O)(Nc1cccnc1)c1ccc(Cl)cc1,20*,-3,2,-4,-1,2
Cc1cccc(CCNC(=O)CNS(=O)(=O)c2ccc3nc(C)sc3c2)c1,-3,-6,12,-7,-1,12
O=C(c1c(F)cccc1F)N(Cc1ccccn1)C1CC1,18*,-2,1,2,-3,2
O=C(O)C1(O)C[C@@H](O)C(O)[C@H](O)C1 (stereo partly specified),9,-8,0,-1,0,-4
Fc1ccc(NC(=S)NC2CCN(Cc3ccccc3)CC2)cc1,-9,1,6,-5,-2,-2
O=C(NCCc1cn2ccccc2n1)c1cc(COc2ccc3ncccc3c2)on1,-28,36*,31,-32,6,33*
COC(=O)C1=C(N)OC2=C(C(=O)CC(C)(C)C2)C1c1cccs1 (stereo unspecified),20*,-7,1,4,-3,-1
Cc1cc2c(cc1C)N(C(=O)CSc1nncn1C)C(C)(C)c1ssc(=S)c1-2,-11,11,-3,-23,-7,34*
O=C(COC(=O)c1ccco1)NCCNC(=O)COC(=O)c1ccco1,19*,14,0,8,-1,6
COc1cccc(C2c3[nH]c4ccccc4c3C[C@H]3C(=O)N(c4ccccc4C(=O)N4CCC(C(=O)O)CC4)C(=O)N23)c1 (stereo partly specified),6,-6,2,5,2,5
COC(=O)[C@]12CCCCC=C1N(CCC1=CCCCC1)C(=O)[C@H](CC(=O)NCCCN1CCCC1=O)C2,14,-10,12,-4,0,6
S=C1NC[C@H](Cc2ccccc2)N1CC1CCN(CCCCc2ccccc2)CC1,-15,28*,3,-15,-3,23
